# IDE act: IDE (human) activation, cell-based; P14735; HEK cells, FAbeta-B cleavage, fluorescence polarization; 0% vehicle, 100% cell-free pure enzyme wells; activation, % at 5.96 µM; 0.073% of 340,000 active; AID 493087;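 active = activation above the mean of all tested compounds plus 3 SD, set per screening campaign, cut at about 17% in these data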
# Rpn11 inh: blocks the human proteasome subunit Rpn11. human 26S proteasome, Ub4-pepOG fluorescence polarization; 20S core pre-blocked with epoxomicin. inhibition, % at 20 µM. 0.59% of 360,000 active. AID 588493;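 active = inhibition at 20 µM, scaled to each plate's controls, above about 33%, limit read from the data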
# CSN deneddyl inh: blocks human CSN-mediated cullin deneddylation | Q92905 | Purified CSN, SCF-Nedd8-OG deneddylation, fluorescence polarization | inhibition, % at 12.5 µM | 0.38% of 360,000 active;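 active = pattern-corrected inhibition above about 35%, with an unprinted fluorescence ratio check between 0.5 and 1.5, limit read from the data, passing the limit was not always enough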;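 note: 0% = enzyme with substrate and 100% = substrate without enzyme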
#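 Test system: purified human Csn5 enzyme expressed in HEK293T cells. Amount: 0.24 nM enzyme. Reagent: SCFSkp2-Nedd8OG substrate at 10 nM final. Schedule: 90 min incubation of compound, enzyme and substrate at room temperature. Detection: fluorescence polarization. Read-out: % inhibition of substrate cleavage by Csn5.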
# TPT1 inhibitor: blocks Candida albicans tRNA 2'-phosphotransferase; recombinant caTPT1, FP RNA substrate dephosphorylation; inhibition, % at 5 µM; 0.81% of 300,000 active; AID 1962;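 active = inhibition above the mean of all tested compounds plus 3 SD, set per screening campaign, cut at about 24% in these data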;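 note: plate controls were DMSO alone for no effect and ferristatin control at 100 nM for full effect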
# IDE inh: cellular human IDE inhibition; P14735; HEK cells, FAbetaB cleavage, fluorescence polarization; inhibition, % at 5.59 µM; 0.41% of 320,000 active; AID 434962;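 active = percent inhibition above the average of all tested compounds plus 3 SD, set per screening campaign, cut at about 16% in these data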;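 note: IDE supplied by intact live HEK cells; FP after avidin binding of uncleaved biotin substrate so inhibition keeps polarization high; 0% = DMSO wells and 100% = 60 µM reference IDE inhibitor Ii1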
# HNF4A DNA FP: change in binding of human HNF4 alpha to DNA. 0.3% of 360,000 active. activity change, % at 10 µM. HNF4a-FITC DNA binding, fluorescence polarization, 1 h; in the data active = activity change above about 30%, passing the limit was not always enough
# Target sequence (P41235 whole entry, looked up): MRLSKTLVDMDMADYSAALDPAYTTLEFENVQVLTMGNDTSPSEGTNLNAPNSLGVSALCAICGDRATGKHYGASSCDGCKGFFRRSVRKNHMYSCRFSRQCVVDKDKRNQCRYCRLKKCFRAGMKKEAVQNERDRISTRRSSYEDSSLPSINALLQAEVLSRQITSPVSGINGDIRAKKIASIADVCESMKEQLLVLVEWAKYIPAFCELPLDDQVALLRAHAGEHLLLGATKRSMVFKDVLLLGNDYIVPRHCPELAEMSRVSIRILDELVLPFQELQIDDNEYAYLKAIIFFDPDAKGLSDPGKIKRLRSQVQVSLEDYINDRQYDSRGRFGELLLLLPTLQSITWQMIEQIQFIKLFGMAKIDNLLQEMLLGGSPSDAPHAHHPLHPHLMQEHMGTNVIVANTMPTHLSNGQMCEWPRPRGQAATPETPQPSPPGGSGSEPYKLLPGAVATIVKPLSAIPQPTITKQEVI
# Rpn11 inh conf: confirmation of human proteasome Rpn11 inhibitors; 29% of 1,900 active; inhibition, % at 20 µM; purified human 26S proteasome, Ub4-pepOG fluorescence polarization; proteasome pretreated with epoxomicin; shares compounds with Rpn11 inh
# MMP-2 inh: MMP-2 (human) inhibition counter-screen; shares compounds with Rpn11 inh; recombinant MMP-2, FRET peptide cleavage fluorescence; inhibition, % at 20 µM; 4% of 1,900 active; AID 602330;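 note: human MMP-2 activated beforehand with APMA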
# Thrombin FP: thrombin (bovine) inhibition counter-screen. inhibition, % at 20 µM. bovine thrombin cleavage of Ub4-pepOG, fluorescence polarization. shares compounds with Rpn11 inh. 13% of 1,900 active;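 active = mean inhibition at least 40% at 20 µM, or signal 3 deviations below plate average, so some actives read negative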;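 note: plate controls were thrombin with DMSO for no effect and buffer wells lacking thrombin for full effect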
# * = called active by the depositor; . = no result shown. This is a sample that favours compounds with a hit; in the whole collection about 1.7% have one here. Cut-off read from the data, not from the text of the source, unless noted: active = inhibition above about 40%; inactive = the rest.
SMILES,IDE act,Rpn11 inh,CSN deneddyl inh,TPT1 inhibitor,IDE inh,HNF4A DNA FP,Rpn11 inh conf,MMP-2 inh,Thrombin FP
CC(C)Nc1nc(Oc2ccc(=O)n(-c3ccccc3)n2)nc(N(C)C)n1,11,44*,-1,-2,-6,-35,5,-7,2
CC(C)(C)Cc1c(-c2cccc(Cl)c2)nc2ccc(Cl)cn12,.,43*,6,.,.,24,-6,52*,3
O=C(Nc1nc2ccsc2c(=O)s1)c1ccc(F)cc1,.,43*,20,-1,0,4,35,-32,-16
O=C(Nc1nc2c(s1)CCCC2)c1ccc(Br)o1,7,90*,-5,-4,-1,0,-3,2,3
COc1ccc(-c2ccc(C(=O)NCc3ccc(N4CCN(C)CC4)cc3)c3occc23)c(C)c1,.,4,0,.,.,-3,.,.,.
CCCCc1ccc(-c2csc(/C(C#N)=C\c3ccco3)n2)cc1,4,41*,26,7,2,4,7,-5,1
CCc1ccc2[nH]c(=O)c(CN(Cc3ccccc3OC)Cc3nnnn3Cc3ccco3)cc2c1,8,45*,6,18,3,8,-7,-20,-2
CCOC(=O)CC(=O)CSc1nc(-c2cccnc2)ccc1C#N,2,41*,10,14,-3,2,-5,-26,-10
CCN(CC)Cc1c(O)ccc2c(=O)c(-c3ccc(Cl)cc3)coc12,5,-10,1,-1,-2,1,.,.,.
COc1ccc(O)c(/C=N/NC(=O)c2ccc(OCc3cccc(Br)c3)cc2)c1,6,54*,12,0,10,44*,56*,4,-11
Cc1cc2ncn(/N=C/c3ccc([N+](=O)[O-])s3)c2cc1C,4,41*,7,8,10,6,9,8,-8
COc1ccc(CN2CCNC(=O)C2CC(=O)N(C)Cc2nccn2C)cc1OC (stereo not given),2,47*,-4,2,5,2,5,-28,33
COc1ccc(N=C2NC(=O)/C(=C\c3ccco3)S2)cc1,5,-19,23,3,4,-1,.,.,.
Cc1ccc(NS(=O)(=O)c2cc([N+](=O)[O-])ccc2NNC(=S)Nc2cc(C)ccc2C)c(C)c1,-4,30,7,8,-1,14,.,.,.
COc1ccc2c(c1)C(CC(C)=O)N(c1ccc(-c3cccs3)cc1)C(c1ccsc1)=C2 (stereo not given),.,.,4,.,.,6,.,.,.
COc1cc2nc(CN3CCN(S(=O)(=O)c4ccccc4C(F)(F)F)CC3)[nH]c(=O)c2cc1OC,2,5,-3,.,6,3,.,.,.
COc1ccc(C2CC(c3ccccc3)=NN2C(=O)COC(=O)c2ccc(Cl)nc2)cc1 (stereo not given),9,42*,0,-1,7,-2,8,-33,-34
COc1cc(/C=C2\SC(=O)N(CCNC(=O)c3sc4cc(F)ccc4c3Cl)C2=O)cc(OC)c1OC,3,43*,5,-2,0,5,-1,-31,-8
CCOC(=O)C1=C(C)NC(=S)NC1C (stereo not given),-2,0,3,0,-1,-3,.,.,.
O=S(=O)(CCNCc1ccco1)NC1CCCCC1,1,-4,-3,.,.,4,.,.,.
COc1ccc(/C=C2/C(=O)N(c3ccccc3)N=C2C)cc1,.,-2,-5,0,1,5,.,.,.
COc1ccc(C2=Nc3ccccc3N(C(=O)c3cccnc3)C2C(=O)NC2CCCC2)cc1 (stereo not given),.,.,-1,.,.,0,.,.,.
CCOC(=O)[C@H]1[C@H]2COc3ccc(Br)cc3[C@H]2N2C(=O)CN(Cc3ccc(C)cc3)C(=O)[C@@]12C,6,-37,-12,.,.,-26,.,.,.
O=C(Nc1ccc(-c2nnc(-c3ccccc3)o2)cc1)C(F)(F)F,6,43*,-1,-5,0,4,-24,-14,-20
CCOC(=O)CSc1cccc2cccnc12,1,63*,7,-2,6,-3,12,-32,-10
SMILES,IDE act,Rpn11 inh,CSN deneddyl inh,TPT1 inhibitor,IDE inh,HNF4A DNA FP,Rpn11 inh conf,MMP-2 inh,Thrombin FP
O=c1[nH]c(=O)n(CCc2ccc(F)cc2)c(O)c1C=NCc1ccc2c(c1)OCO2,5,90*,6,-1,-1,4,17,-25,-14
C[C@H]1Cn2cnc(C(=O)Nc3ccccc3)c2C(=O)N1,.,6,-1,.,.,-4,.,.,.
COc1cc(Nc2ncnc(N)n2)cc(OC)c1OC,1,-4,-1,2,-3,-2,.,.,.
COc1ccc2c(c1)c(C(=O)N/N=C/c1cccc(O)c1)c(C)n2C,4,-2,-2,-4,-3,2,.,.,.
CSCCC(C(=O)NCc1ccccc1)n1c(Cc2cc(F)cc(F)c2)nc2ccccc21 (stereo not given),.,.,-3,.,.,-2,.,.,.
Nc1nc(-c2ccccc2)c(CCCOc2ccc(NC(=O)CBr)cc2)c(=O)[nH]1,5,4,-6,.,.,2,.,.,.
COC(=O)c1sccc1S(=O)(=O)Nc1ccc(C(O)(C(F)(F)F)C(F)(F)F)cc1,.,1,1,.,.,-2,.,.,.
COc1ccc(Nc2nc(-c3ccc(OC)cc3)cs2)cc1,1,-2,13,3,7,3,.,.,.
Nc1c(C(=O)N/N=C/c2cccnc2)cnn1-c1ccccc1,0,1,3,1,2,-2,.,.,.
O=C(CSc1nnc(SCc2ccc(Cl)cc2)s1)N/N=C/c1c[nH]c2ccccc12,3,125*,35,-1,-4,112*,68*,20,-3
COc1ccccc1N(C)c1cc2c(c3c1ccn3C)C1CCC2O1 (stereo not given),.,42*,11,.,.,10,-8,-57,3
COCc1[nH][nH]c(=O)c1C=Nc1ccc(Oc2ccccc2)cc1,2,-14,-1,-2,7,1,.,.,.
Cc1cc(NCCCCCCCNc2cc(C)nc3cc([N+](=O)[O-])ccc23)c2ccc([N+](=O)[O-])cc2n1,-8,95*,106,.,.,102,85*,76*,11
Cc1cccc(-c2nc(Nc3cccc(O)c3)c3ccccc3n2)c1,0,60*,1,6,2,21,19,-28,12

# Bioassay records (PubChem)
